Reference: the EternaBench riboswitch data

Test system: MS2 coat protein
Test: apparent Kd, MS2 coat protein; higher = weaker binding; RNA-MaP array; FMN 200 µM where present
In short: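 Stalled E. coli RNA polymerase produced the designs on Illumina sequencing-chip clusters. SNAP-549-labelled MS2 coat protein was added from 0.7 or 1.5 nM, doubling to 3 µM, without and then with constant ligand, in 100 mM Tris-HCl pH 7.5, 80 mM KCl, 4 mM MgCl2, BSA, DTT, yeast tRNA and Tween-20. The apparent Kd is the median of filtered per-cluster fits of green signal normalised to red-channel RNA signal and control-cluster median Fmax.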

[1] = designed as: OFF switch for flavin mononucleotide, no ligand
[2] = ligand present: flavin mononucleotide, designed as: OFF switch for flavin mononucleotide
[3] = designed as: ON switch for flavin mononucleotide, no ligand
[4] = ligand present: flavin mononucleotide, designed as: ON switch for flavin mononucleotide

Row | Sequence | apparent Kd [1] | apparent Kd [2] | apparent Kd [3] | apparent Kd [4]
1 | CGGUGACAUGAGGAUCACCCAUGUUAGGAUAUACAAAAGCUCGCUCAAGGGCGGCGAAGUAGAAGGAGCGUGCC | 0.0217 µM | 0.0297 µM |  | 
2 | AGCAAGUUUACAUGAGGAUCACCCAUGUUUUUUAGGGUUAUCAGAAGGUACAUUUUGAGAUAGAGUAAGGAUAUGAUAUAUGCG |  |  | 0.169 µM | 0.0551 µM
3 | CCACCCUGAGGAUAUCCACCCUGAUACAUGAGGAUCACCCAUGUUAAUGCCUGAGUUCCCGGAGAAGGCAGAUUCC | 0.0405 µM | 0.0347 µM |  | 
4 | UGGUGACGUGUAGGAUAUGGAGGUGGGUUUUGGCCAGAAGGACAUGAGGAUCACCCAUGUGGUAGAGGGUUGGCGGUGGCCCGU | 0.0177 µM | 0.0152 µM |  | 
5 | UUAAAUCAUGUAGGAUAUGCAUGGCGAAGCUACGCAGAAGGACAUGAGGAUCACCCAUGUGCUAGCGUCUGGAAACAGAUGCAA | 0.056 µM | 0.269 µM |  | 
6 | CUGCUCCGUGUAGGAUAUGCAUACUCCCAUUAUGCAGAAGGACAUGAGGAUCACCCAUGUAUGUUAUUAUCACGUGUUGCGUAC | 0.0257 µM | 0.0922 µM |  | 
7 | CUAUAUUAGUAGAAGGACGGAGAGUAUGUAGUCGUAGGAUAUACAUAAGACAUGAGGAUCACCCAUGUGUGUAUGUUGGGUAUG | 0.00966 µM | 0.00803 µM |  | 
8 | GCACAACAUGAGGAUCACCCAUGUCUCACAAACCAAGGAUAUGGGCCCGGCCAGGCCGGAUCAGAAGGUGGAAAAU |  |  | 0.312 µM | 0.143 µM
9 | CCGAAUAAGCAGGAUAUCGUAUCGGAAACGAUACGAGAAGGGUUAACAUGAGGAUCACCCAUGUUCCUUAACGG | 0.0203 µM | 0.0248 µM |  | 
10 | AUAUAUAUAAAGAAGGUGCCAGCGAGAGCUGCACAUGAGGAUCACCCAUGUUGUCGGUGACGACGCAAGGAUAUUUAUAUAUAU |  |  | 0.0316 µM | 0.00728 µM
11 | AUUAAACAUGAGGAUCACCCAUGUCAACAAAGUCGAGGAUAUGGGCAAUUAAAAUAAGAACCAGAAGGCGAAUAAU |  |  | 0.34 µM | 0.0354 µM
12 | ACAUGAGGAUCACCCAUGUAAAAUUAGGAUAUAUGACUGCACAUGAGGUUCACCCAUGUUCUACCGUAGAAGGGAUAAAUAAUU |  |  | 0.0711 µM | 0.0756 µM
13 | ACAUACAUUCGAGGAUAUCGGUGAUAACUCAAACGAGAAGGCGAUUUAAAACAUAAUGCUGUAGACAUGAGGAUCACCCAUGUA |  |  | 0.497 µM | 0.137 µM
14 | CAUUAAUUCAUUAUAGUUAUUAUACAGGAUAUGUUACAUGAGGAUCACCCAUGUAUUCAUGGUAAACAGAAGGGUAAUACUCGU | 0.0493 µM | 0.0459 µM |  | 
15 | UUUUAACAUGAGGAUCACCCAUGUGAGGAUAUCGAUAUUUAUAUUAAUAUUAAUAAAACGAGAAGGCACAUUUU | 0.071 µM | 0.0872 µM |  | 
16 | GUCAGCUCGUGAGGAUAUACAACACUGCUUCGGCAGUGUAUUAAGAUUACAUGAGGAUCACCCAUGUAGAAGGCACGAGCUGAU | 0.00501 µM | 0.00695 µM |  | 
17 | GGUACCAUCACAGGAUAUGCUUUCCUUUGGAAAGCAGAAGGGUGUAACAUGAGGAUCACCCAUGUGGUGCCAGGGCGUGAGCCC |  |  | 0.184 µM | 0.013 µM
18 | AUUUGAAUGUCAGGAUAUGGUAGAUUAUUCUUAUCAGAAGGGAUAAUUAUACUCAAGUACAUGAGGAUCACCCAUGUUAAAUCA |  |  | 0.012 µM | 0.0126 µM
19 | UGAUAGGACAGAGGAUAUACGUGCUAGAGAUACUAGCUACAAAUCCUUACAUGAGGAUCACCCAUGUAGAAGGCUGUCCUAUCU | 0.0193 µM | 0.0394 µM |  | 
20 | AGGUACAACGGAGGAUAUAAUAGUCUAUAGACGUUAGAAGGCCGGGCCUUCACAUGAGGAUCACCCAUGUCUCUGGAGGCGCCU |  |  | 0.0208 µM | 0.0169 µM
21 | UGGUUCAUGGGAGGAUAUGGGAUGAUAACAUGAGGAUCACCCAUGUUAAAGAUGCCGAGAGGCAACUAGAAGGCCCAUGAACCU |  |  | 0.268 µM | 0.0617 µM
22 | ACAAAUGGAGGAUAUACAUGAGGAUCACCCAUGUAUAUCCUACAUAUGUGAUAAUCAUGUAGAAGGCCAUUUGA | 0.0123 µM | 0.011 µM |  | 
23 | AAAUGAUAGUCAGGAUAUAAGUUGGAGCCUCGGUCGCACAUGAGGAUCACCCAUGUGUCUUGGAUUUAGAAGGGACAGAUGGGC |  |  | 0.682 µM | 0.648 µM
24 | GACAUACAUGAGGAUCACCCAUGUACAGACGUACAAGGAUAUGUGUGGAAACCGUACUAUACAGAAGGUGUUUGUC |  |  | 0.0731 µM | 0.0339 µM

Row | Sequence | apparent Kd [1] | apparent Kd [2] | apparent Kd [3] | apparent Kd [4]
25 | AUGCUUUGUGUAGGAUAUGCAUACGGUACGUAUGCAGAAGGACAUGAGGAUCACCCAUGUAUAUUAUUAUUACAUAUCAUACAU | 0.0353 µM | 0.229 µM |  | 
26 | GGGUACAUCGGAGGAUAUCAUGUGUAAACAUGAGGAUCACCCAUGUCGUACGAGAGUACGGAGAUUGAGAAGGCCGAUGUACCG |  |  | 0.0867 µM | 0.0166 µM
27 | CCCUAGGUAGGAUAUACUUGGACUCGGCUGAUGUGCCUAAAACAUGAGGAUCACCCAUGUAGAAGGACUAAGGC | 0.0126 µM | 0.0116 µM |  | 
28 | AAUUAGGUCACAGGAUAUACAUCAUCCAUAGCUGUAGAAGGGUGUCAAAAUAAUAUCUGACAUGAGGAUCACCCAUGUUUCCAC |  |  | 0.025 µM | 0.0145 µM
29 | AGUUUGUGAGGAUAUCCAAUAUAUGACAUGAGGAUCACCCAUGUUUCCACUCGUACCUCCGGAGAAGGCACUGCGU | 0.0307 µM | 0.0269 µM |  | 
30 | GUGGACGUCGUAGGAUAUGUAGGAUAUUCCUACAUGAGGAUCACCCAUGUUUACAUGGAAGAAGGACAGAAGGACGAUGUCCAG |  |  | 0.992 µM | 0.0162 µM
31 | ACGGCAGUCGAAGGAUAUGGUUACAUGAGGAUCACCCAUGUCUAGGUUCUUAAAUAGUAUAAUUUCCAGAAGGUCGAAGGCCUA | 0.0294 µM | 0.0355 µM |  | 
32 | GCGCUUAUACAGAAGGCCAUAUACAUGAGGAUCACCCAUGUUACAUGGUGGAGGAUAUGUUAUUUAUUACAGGUAGAUGAGCGC |  |  | 0.00471 µM | 0.00532 µM
33 | AGGGUAGUAGGAUAUACAUGAGGAUCACCCAUGUUUCCAUUACGUGACUGGUCCUAGUGUAGAAGGGCUAGCAC |  | 0.0175 µM |  | 
34 | ACAGGACCAGUCAGGAUAUGCAGGCGAAUCUGCUUGUAGAAGGGACAUGAGGAUCACCCAUGUGCCGUGGGAUU | 0.0196 µM | 0.0314 µM |  | 
35 | GUCGAGUGAGGAUAUGGUGAGUAGUGCCAGAGCGCUGCUCACCAGAAGGCACAUGAGGAUCACCCAUGUAUAGC | 0.0168 µM | 0.0299 µM |  | 
36 | AUGCUUCACACAGGAUAUACAUGAGGAUCACCCAUGUGUCCAAAGUAGCUGACACGAGCUACGCGGUAGAAGGGUGUGAAGCAU | 0.0173 µM | 0.0543 µM |  | 
37 | CGAUGACAAAGUCAUCGAUAACGAACAUGAGGAUCACCCAUGUAGGAUAUGCUACUCAAAGAGUAGCAGAAGGACAUGUGCCUU | 0.0342 µM | 0.284 µM |  | 
38 | GGACAUUUACAGAAGGGCAAAUUUUAUAUUGAAUAUUUAGUUCUGAUUUGCAGGAUAUGUUUUACAUGAGGAUCACCCAUGUCC |  |  | 0.0599 µM | 0.0279 µM
39 | GUCUCAGCUGAGGAUAUAUUCUCCCUUGAGGGAAUAGAAGGCAGUACAUGAGGAUCACCCAUGUGGUUCGUUUG | 0.122 µM | 0.327 µM |  | 
40 | UCCUUAUCGGUCAGGAUAUACACCCGUUUCUCCUUGUAGAAGGGACAUGAGGAUCACCCAUGUACUGUACAUUU | 0.03 µM | 0.031 µM |  | 
41 | UUAUUUGUACAAGGAUAUCUAUUAUAUUCACAUCCUACAUGAGGAUCACCCAUGUUAUAUAUUUUAGAGAAGGUGUAUUGUCUG |  |  | 0.0299 µM | 0.0353 µM
42 | GGUUGUCAUAGUCAUCCUUAACGUACAUGAGGAUCACCCAUGUAGGAUAUGCUACUCAAAGAGUAGCAGAAGGGCGUGUGUCUU | 0.031 µM | 0.0355 µM |  | 
43 | AGGAAGUGAGGAUAUGCAUCAUAUAGUGGACGCUAUAGAAUGUAGAAGGCACAUGAGGAUCACCCAUGUUUAAA | 0.0302 µM | 0.0293 µM |  | 
44 | UUGCCACAUGAGGAUCACCCAUGUGAGGAUAUGGCCCGUUUGGCGUGUGCUGGUUCUGUCAGAAGGCGCGUGGG | 0.0245 µM | 0.0217 µM |  | 
45 | CUGCCUUAUGUAGGAUAUGCAUAGCGUUGCUAUGCAGAAGGACAUGAGGAUCACCCAUGUAUGUAAUCAAUACAUAUCUGGCAG | 0.0198 µM | 0.122 µM |  | 
46 | AACUAGCUAGGAUAUACAUGAGGAUCACCCAUGUAAAAAAAAAAAAAAAGAUCAAAAUGUAGAAGGAGCUAGUA | 0.106 µM | 0.132 µM |  | 
47 | GGACGAAGUGUGAGGAUAUGCUGGUCCUUGGAUCAGCAGAAGGCACAUGAGGAUCACCCAUGUGGUAAACGUCC | 0.114 µM | 0.746 µM |  | 
48 | GGGUACAUCGGAGGAUAUCAUGUAAAUACAUGAGGAUCACCCAUGUCGUACGAGAGUACGGAGAUUGAGAAGGCCGAUGUACCG |  |  | 0.0249 µM | 0.0153 µM
